Source: PubChem BioAssay (Johns Hopkins Ion Channel Center)
Most compounds without a hit are left out; they make up all but 3.1% or so of the library.
KCNQ1 act: potentiates or activates the human KCNQ1 potassium channel. P51787. CHO-K1 KCNQ1, thallium flux FluxOR fluorescence; active compounds read high. actives 0.35% (n = 310,000). AID 2648. B-score at 10 µM;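 active means fluorescence ratio B-score, a plate-corrected score, at least three library SD, with initial intensity B-score within 5 SD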
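Assay system: CHO-K1 cells stably expressing KCNQ1. Medium: assay buffer for compound exposure, DMSO matched across wells. Timing: 37 °C overnight plating, 90-min dark dye load, 20-min compound pretreatment. Signal: kinetic FluxOR fluorescence, 10 s baseline plus 110 s post-stimulus.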
KCNK9 inh: human KCNK9 channel inhibition; Q9NPC2; HEK293 KCNK9, FluxOR thallium flux fluorescence; active compounds read low; B-score at 10 µM; actives 1.2% (n = 310,000); AID 488922;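 active means ratio B-score over 3 SD below the library mean, with starting fluorescence within 5 SD of its mean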;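 further: negative B-score means less thallium flux so channel inhibition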
KCNQ1 block: inhibitors of human KCNQ1 potassium channel. P51787. CHO-K1 KCNQ1, FluxOR thallium flux fluorescence; active compounds read high. B-score at 10 µM. actives 1.3% (n = 310,000). AID 2642;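 active means compounds whose thallium flux B-score, printed positive for inhibition, exceeds three library SD while starting fluorescence stays within three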;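 further: channel opened by potassium depolarization with thallium stimulus after 20 min compound exposure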
KCNK3 block: human KCNK3 channel inhibition, primary screen; CHO-KCNK3 thallium flux, FluxOR fluorescence; active compounds read low; B-score at 10 µM; actives 0.84% (n = 340,000); AID 602410;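 active means B-score under library mean minus 4 SD, starting fluorescence ratio at most library mean plus 5 SD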;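 further: more negative B-score means stronger inhibition of thallium flux through KCNK3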
Target sequence (O14649 whole entry, looked up): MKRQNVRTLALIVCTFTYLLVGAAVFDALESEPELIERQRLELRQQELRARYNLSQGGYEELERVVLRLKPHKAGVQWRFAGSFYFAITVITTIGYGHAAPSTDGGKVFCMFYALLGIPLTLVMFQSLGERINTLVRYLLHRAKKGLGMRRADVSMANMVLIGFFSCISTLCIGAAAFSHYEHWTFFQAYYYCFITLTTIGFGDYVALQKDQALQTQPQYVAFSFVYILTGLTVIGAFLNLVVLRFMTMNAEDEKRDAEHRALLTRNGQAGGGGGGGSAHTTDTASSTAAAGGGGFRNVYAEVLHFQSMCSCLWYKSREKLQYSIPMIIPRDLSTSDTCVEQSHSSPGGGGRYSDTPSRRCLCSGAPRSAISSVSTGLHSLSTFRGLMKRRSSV
hERG protect: hERG (human) protection from proarrhythmic block; Q12809; CHO-hERG, FluxOR thallium flux, dofetilide IC70 present; activation (rescue from dofetilide block), less the hit threshold, % at 10 µM; actives 0.51% (n = 310,000); AID 1511;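 active means activation above the mean of controls blocked by dofetilide plus 5 SD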;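 further: thallium influx through hERG after potassium depolarization seen as dye fluorescence rise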
KCNK3 confirm: human KCNK3 channel inhibition, confirmation assay | shares compounds with KCNK3 block | CHO-KCNK3 thallium flux, FluxOR fluorescence; 0% buffer, 100% carvedilol maximal block | ratio percent of control, % at 10 µM | actives 99% (n = 2,400) | AID 651638;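 active means ratio percent of control, averaged over triplicates, above buffer control mean plus 5 SD, cut at about 64% in these data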;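 further: ratio is the fluorescence rise from min to max over baseline after thallium stimulus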
KCNK3 noninduced: KCNK3 inhibitor counter-screen hit in non-induced cells | AID 651747 | non-induced KCNK3 parental cells, FluxOR thallium flux; active compounds read low | thallium flux ratio (lower = more inhibition) at 10 µM | shares compounds with KCNK3 block | actives 40% (n = 2,400);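 active means thallium flux ratio, averaged over three wells, more than 5 SD below the buffer control mean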;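 further: host cells are CHO cells without KCNK3 induction; ratio is peak minus trough fluorescence over baseline then normalized to buffer controls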
Active calls of the source: *; i = inactive; . = no result given.

SMILES	KCNQ1 act	KCNK9 inh	KCNQ1 block	KCNK3 block	hERG protect	KCNK3 confirm	KCNK3 noninduced
C/C(=N\OC(=O)NC1CCCCC1)c1sc(-c2ccccc2)nc1C	i	i	i	-11*	-12	113*	0.14*
CC1CN(S(=O)(=O)c2cc(C(=O)N(CCc3ccccc3)Cc3ccccc3)ccc2Cl)CC(C)O1 (stereo not drawn)	i	i	i	-8.7*	-16	85*	i
O=c1[nH]c([N+](=O)[O-])nn1C(c1ccccc1)c1ccccc1	i	i	i	-10*	-5	0	i
CCCC(CCC)C(=O)Nc1cccc(-c2cn3c(n2)SCC3)c1	i	i	i	-8.7*	-6	99*	i
COc1ccc(C)cc1NC(=O)c1sc2ncnc(N3CCN(c4ccccn4)CC3)c2c1C	i	i	i	-11*	-3	116*	i
C=C(C)COc1ccc(-c2[nH]ncc2-c2ccccc2OC)c(O)c1	i	i	i	-9*	-9	96*	i
Cc1cccc(NC(=S)NNC(=O)c2csc3c2CCCC3)c1	i	i	i	i	-9	.	.
COc1ccc(-c2[nH]c3ccccc3c2SCCNC(=O)c2ccccc2)cc1	i	i	i	-9.6*	-15	117*	0.14*
CCc1ccc(NC(=O)Nc2ccsc2C(=O)OC)cc1	i	i	i	-11*	-16	89*	i
CCN(CC(=O)NCc1cccs1)C(=O)c1cccc(S(=O)(=O)Nc2ccc(C)cc2)c1	i	i	i	i	-11	.	.
O=C(OCc1nc(-c2ccccc2)oc1COC(=O)c1ccco1)c1ccco1	i	i	i	-9.1*	-3	102*	i
CCc1cc(C(=O)OC)c(NC(=O)CN2CCN(C(=O)c3ccco3)CC2)s1	i	i	i	i	-2	.	.
CCn1c(SCC(=O)OC)nc2sc3c(c2c1=O)CCC3	i	i	i	i	-3	.	.
COc1ccc(OC)c(NS(=O)(=O)c2ccc(-c3coc(C)n3)cc2)c1	i	i	i	i	-4	.	.
O=C(NCC1CCN(S(=O)(=O)c2ccccc2)CC1)Nc1ccccc1	i	i	i	i	-9	.	.
CCOC1C(=O)NC(=O)N1Cc1ccccc1 (stereo not drawn)	i	i	i	-9.3*	-5	81*	i
Cc1ccccc1NS(=O)(=O)c1ccc(OCC(=O)NCc2ccccn2)cc1	i	i	i	i	-4	.	.
COc1ccccc1Nc1nc(NCC(C)C)nc(N)c1[N+](=O)[O-]	i	i	i	i	-8	.	.
COc1cccc(CNC(=O)CCS(=O)(=O)c2cccs2)c1	i	i	i	i	-15	.	.
O=C(CO/N=C/c1ccccc1OC(F)F)N1CCc2ccccc21	i	i	i	i	-6	.	.
Cc1ccccc1OCCCn1c(=O)sc2ccccc21	i	i	i	-9.6*	-9	94*	i
COC(=O)[C@]1(C)CCC[C@@]2(C)C3CC[C@@]4(C)C[C@]3(CCC21)CC(=O)N4Cc1ccc(OC)cc1 (stereo partly drawn)	.	.	.	i	.	.	.
Cc1c(CCOC(=O)CC23CC4CC(CC(C4)C2)C3)sc[n+]1CC(=O)c1ccc(Br)cc1	i	i	6*	-10*	-33	119*	i
CCOc1cc2[nH]c(=S)n(CCCC(=O)NCc3ccccn3)c(=O)c2cc1OCC	i	i	i	i	-4	.	.
COc1ccc(Cl)cc1NC(=O)C1Cc2cc(S(=O)(=O)N3CCCC3)ccc2N1C(C)=O (stereo not drawn)	i	i	i	-9.4*	-11	102*	i
SMILES	KCNQ1 act	KCNK9 inh	KCNQ1 block	KCNK3 block	hERG protect	KCNK3 confirm	KCNK3 noninduced
CCOC(=O)N1CCC2(CC1)CC(=O)c1c(ccc3oc(C(=O)O)c(C)c13)O2	i	i	i	-15*	-17	0	i
COc1ccc2c(c1)C(c1cccs1)=NNC(c1ccncc1)=N2	i	i	i	-8.8*	-9	66*	i
CC1=C([N+](=O)[O-])C(c2ccccc2)C2=C(N1)c1ccccc1C2=O (stereo not drawn)	i	i	i	i	-15	.	.
CC1(C)Cc2cccc(C(=O)NC3CCN(Cc4ccccc4)CC3)c2O1	i	i	i	-8.8*	-10	114*	i
O=C(Nc1nc(-c2cccs2)cs1)c1ccc(Cl)s1	i	i	i	-23*	4	86*	i
O=C(Nc1cccc(NC(=O)c2cccs2)c1)c1cccnc1	i	i	i	-9.3*	-2	89*	i
C=CCOc1ccc(C(=O)n2cc(C(=O)OC)c3ccccc32)cc1	i	i	i	-9.3*	-2	114*	i
O=S(=O)(N1CCOCC1)n1cnc2ccccc21	i	i	i	i	-9	.	.
CCOC(=O)C1=C(C)N=C2c3ccccc3C(=O)C2C1c1ccccc1 (stereo not drawn)	i	i	i	-8.9*	-6	102*	i
COCCn1c(/C=C/c2ccccc2)nc2ccccc21	i	i	i	-8.8*	-9	83*	i
CCC1(C)CC(c2nc(-c3ccc(OC)cc3)cs2)CCS1 (stereo not drawn)	i	i	i	i	-8	.	.
C=CCn1c(C)cc(C(=O)COc2ccc(N(C)S(=O)(=O)c3ccc(NC(C)=O)cc3)cc2)c1C	.	.	.	-12*	.	105*	i
Clc1ccc(Cn2cccc2C2=NCCO2)cc1	i	i	i	i	-4	.	.
O=C(Nc1ccc(Cl)cc1)c1cc(Br)ccc1OCC(=O)N1CCOCC1	i	i	i	-10*	-3	112*	i
Cc1nn(Cc2ccccc2Cl)c(C)c1NC(=O)NC12CC3CC(CC(C3)C1)C2	i	i	i	-8.9*	-9	119*	0.14*
N#Cc1ccccc1S(=O)(=O)N1CCN(C(=O)[C@H](Cc2ccccc2)NC(=O)c2ccco2)CC1	.	.	.	i	.	.	.
O=C(CCNc1ccc(F)c(Cl)c1)c1ccco1	i	i	i	i	-5	.	.
O=P1(O)Cc2ccccc2-c2ccccc21	.	.	.	i	.	.	.
O=C(NCc1ccccc1)c1ccc(CS(=O)Cc2ccc(Cl)cc2)o1 (stereo not drawn)	i	i	i	i	-6	.	.
